This passage reports IC50, EC50 and fold change (FC) results from ChEMBL document CHEMBL4190239, “A novel structural class of coumarin-chalcone fibrates as PPARα/γ agonists with potent antioxidant activities: Design, synthesis, biological evaluation and molecular docking studies” (Eur J Med Chem, 2017).

Experiment [1] is described as follows: Antioxidant activity assessed as ABTS radical scavenging activity after 30 mins. Type of experiment: functional.
Experiment [2] concerns the target T1, Peroxisome proliferator-activated receptor gamma (Homo sapiens, UniProt P37231).
T1 sequence (P37231 whole entry): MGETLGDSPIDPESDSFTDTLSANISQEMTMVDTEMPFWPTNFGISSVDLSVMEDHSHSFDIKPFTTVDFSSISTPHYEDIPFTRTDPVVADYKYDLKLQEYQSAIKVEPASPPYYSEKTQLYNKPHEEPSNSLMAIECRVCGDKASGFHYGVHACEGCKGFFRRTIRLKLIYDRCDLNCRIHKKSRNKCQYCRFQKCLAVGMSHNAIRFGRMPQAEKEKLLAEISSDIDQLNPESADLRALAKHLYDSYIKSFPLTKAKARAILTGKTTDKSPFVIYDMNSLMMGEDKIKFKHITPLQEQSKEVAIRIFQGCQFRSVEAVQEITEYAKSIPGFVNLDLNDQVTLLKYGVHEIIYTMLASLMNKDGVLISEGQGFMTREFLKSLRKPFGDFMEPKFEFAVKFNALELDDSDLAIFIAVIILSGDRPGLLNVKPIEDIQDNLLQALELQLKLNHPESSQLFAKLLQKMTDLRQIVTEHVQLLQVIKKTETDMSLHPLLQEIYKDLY
Put plainly: Agonist activity at GAL4-fused PPARgamma LBD (unknown origin) expressed in HEK293 cells assessed as receptor transactivation after 18 hrs by dual luciferase reporter gene assay. Type of experiment: cell-based. On the technique in general: Reporter assays use an easily measured gene product as a stand-in for the process of interest.

For experiment [3], the target named is T2, Peroxisome proliferator-activated receptor alpha (Homo sapiens, UniProt Q07869).
T2 sequence (Q07869 whole entry): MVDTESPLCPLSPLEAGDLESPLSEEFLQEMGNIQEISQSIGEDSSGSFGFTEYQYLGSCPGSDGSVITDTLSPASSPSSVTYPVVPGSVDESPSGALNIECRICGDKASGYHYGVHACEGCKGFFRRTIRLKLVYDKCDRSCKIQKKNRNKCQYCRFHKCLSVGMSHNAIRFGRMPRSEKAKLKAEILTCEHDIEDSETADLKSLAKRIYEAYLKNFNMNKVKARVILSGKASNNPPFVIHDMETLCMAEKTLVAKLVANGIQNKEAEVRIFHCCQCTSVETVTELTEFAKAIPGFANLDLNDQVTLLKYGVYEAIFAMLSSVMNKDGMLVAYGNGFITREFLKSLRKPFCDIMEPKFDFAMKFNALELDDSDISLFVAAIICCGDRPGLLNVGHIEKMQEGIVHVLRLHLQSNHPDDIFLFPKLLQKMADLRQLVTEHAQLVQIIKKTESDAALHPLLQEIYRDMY
Briefly: Agonist activity at GAL4-fused PPARalpha LBD (unknown origin) expressed in HEK293 cells assessed as receptor transactivation after 18 hrs by dual luciferase reporter gene assay. Type of experiment: cell-based.

Experiment [4] addresses T3, Peroxisome proliferator-activated receptor gamma (Homo sapiens) (UniProt P37231).
T3 sequence (whole entry): T1 sequence (P37231 whole entry)
Put plainly: Agonist activity at GAL4-fused PPARgamma LBD (unknown origin) expressed in HEK293 cells assessed as receptor transactivation at 10 uM after 18 hrs by dual luciferase reporter gene assay. Type of experiment: cell-based. The gist of the method: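 HEK293 grown in DMEM/10% FBS to 70–80% confluence, plated, switched to FCS-free medium, transiently transfected per well with GAL4-PPARγLBD plasmid (30 ng), reporter (50 ng), renilla normalization vector (20 ng) and pGEM carrier (40 ng). Ligand added 8 h post-transfection for 18 h; firefly and renilla luciferase read by dual-luciferase kit; activation expressed as fold.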

Turning to `Cc1c(C)c2c(c(C)c1O)CCC(C)(C(=O)O)O2` (stereo not given) [TROLOX], in experiment [1], the IC50 came to 24.8 µM.
For the molecule `CC(C)(Oc1ccc(C(=O)c2cc3ccccc3oc2=O)cc1)C(=O)O`, the EC50 in experiment [2] (read-out: EC50) is 3.67 µM; in experiment [3] (read-out: EC50), 11 µM. The IC50 in experiment [1] was over 100 µM.
With `CCOC(=O)C(C)(C)Oc1ccc(C(=O)C2Cc3cc(OC)c(OC)cc3OC2=O)cc1` (stereo not given), the fold change (FC) in experiment [4] amounted to 0.9. In experiment [1], the half-inhibitory concentration (IC50) turned out to be 17.1 µM.
Take `Cc1ccc2oc(=O)c(C(=O)c3ccc(OC(C)(C)C(=O)O)cc3)cc2c1`: in experiment [4], the fold change (FC) came out at 1.04. For the same molecule, the IC50 in experiment [1] was over 100 µM.
As for `CCOC(=O)C(C)(C)Oc1ccc(C(=O)c2cc3cc(F)ccc3oc2=O)cc1`, the EC50 entry in experiment [2] (hek293) and in experiment [3] (hek293) was “Not Active” in each case. Moreover, the half-inhibitory concentration (IC50) in experiment [1] is over 100 µM.
In the case of `CCOC(=O)C(C)(C)Oc1ccc(C(=O)c2cc3c(ccc4ccccc43)oc2=O)cc1`, in experiment [4], the fold change (FC) stood at 0.83. Besides, the IC50 in experiment [1] is over 100 µM.
`CCOC(=O)C(C)(C)Oc1ccc(C(=O)c2cc3cc(OC)c(OC)cc3oc2=O)cc1`: the fold change (FC) in experiment [4] amounted to 1.01. In experiment [1], the IC50 is over 100 µM.
Turning to `CCOC(=O)C(C)(C)Oc1ccc(C(=O)c2cc3cc([N+](=O)[O-])ccc3oc2=O)cc1`, the EC50 in experiment [2] (read-out: EC50) amounted to 0.91 µM; in experiment [3] (read-out: EC50), 6.99 µM. Further, the half-maximal inhibitory concentration (IC50) in experiment [1] turned out to be 18.6 µM.
As to `CCOC(=O)C(C)(C)Oc1ccc(C(=O)c2cc3cc(C(C)(C)C)cc(C(C)(C)C)c3oc2=O)cc1`, the fold change (FC) in experiment [4] was determined as 0.81. In addition, in experiment [1], the concentration for half-maximal inhibition (IC50) is over 100 µM.
Consider `CCOC(=O)C(C)(C)Oc1ccc(C(=O)c2cc3ccccc3oc2=O)cc1`, for which the EC50 is 5.19 µM in experiment [2] (read-out: EC50) and 12.7 µM in experiment [3] (read-out: EC50). Besides, the IC50 in experiment [1] was over 100 µM.
Take `CCOC(=O)C(C)(C)Oc1ccc(C(=O)C2Cc3c(ccc4ccccc34)OC2=O)cc1` (stereo not given): the fold change (FC) in experiment [4] is 1.05. In addition, the IC50 in experiment [1] turned out to be 15 µM.
On to `CCOC(=O)C(C)(C)Oc1ccc(C(=O)c2cc3cc(N)ccc3oc2=O)cc1`, for which the EC50 result in experiment [2] (hek293) and in experiment [3] (hek293) was “Not Active” each time. Moreover, the 50% inhibitory concentration (IC50) in experiment [1] is over 100 µM.
For `CCOC(=O)C(C)(C)Oc1ccc(C(=O)c2cc3cc(Cl)ccc3oc2=O)cc1`, the fold change (FC) in experiment [4] amounted to 0.95. Moreover, in experiment [1], the IC50 is over 100 µM.
For `CCOC(=O)C(C)(C)Oc1ccc(C(=O)c2cc3cc(C)ccc3oc2=O)cc1` the same measures were 1.01 and 8.51 µM.
As for `CC(C)(Oc1ccc(C(=O)c2cc3c(ccc4ccccc43)oc2=O)cc1)C(=O)O`, the 50% effective concentration (EC50) is 56.7 µM in experiment [2] (read-out: EC50) and “Not Active” in experiment [3] (hek293). The IC50 in experiment [1] was over 100 µM.
`CCOC(=O)C(C)(C)Oc1ccc(C(=O)C2Cc3cc(C)ccc3OC2=O)cc1` (stereo not given): the fold change (FC) in experiment [4] was found to be 0.8. The 50% inhibitory concentration (IC50) in experiment [1] stood at 10.3 µM.
In the case of `CCOC(=O)C(C)(C)Oc1ccc(C(=O)C2Cc3ccccc3OC2=O)cc1` (stereo not given), the concentration for a half-maximal effect (EC50) was 39.7 µM in experiment [2] (read-out: EC50) and “Not Active” in experiment [3] (hek293). Besides, the IC50 in experiment [1] was found to be 9.4 µM.

The IC50 is the concentration that gives 50% inhibition. For orientation: EC50 means the midpoint of the concentration-response curve.
